Runt-CBFb FRET: Runt domain-CBFb interaction inhibition | Cerulean-Runt/Venus-CBFb FRET ratio 530/480, 1 h | inhibition, % at 20 µM | 220,000 tested, 0.46% active;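 active means inhibition over about 50% at 20 µM in the single-dose screen, limit read from the data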
Target sequence (Q01196 whole entry, looked up, the tested form may be a part): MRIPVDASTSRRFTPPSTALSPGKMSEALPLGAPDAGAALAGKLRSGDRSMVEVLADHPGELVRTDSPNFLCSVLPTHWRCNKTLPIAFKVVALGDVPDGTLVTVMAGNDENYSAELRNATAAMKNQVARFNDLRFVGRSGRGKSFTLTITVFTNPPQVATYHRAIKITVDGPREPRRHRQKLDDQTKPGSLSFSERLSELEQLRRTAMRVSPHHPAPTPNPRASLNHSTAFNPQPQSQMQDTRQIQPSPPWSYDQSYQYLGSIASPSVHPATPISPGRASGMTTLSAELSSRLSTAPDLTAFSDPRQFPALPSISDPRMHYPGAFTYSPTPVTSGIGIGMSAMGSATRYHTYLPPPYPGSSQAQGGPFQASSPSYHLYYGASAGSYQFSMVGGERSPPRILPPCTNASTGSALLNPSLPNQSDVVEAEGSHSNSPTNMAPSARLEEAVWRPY
Target sequence (Q13951 whole entry, looked up, the tested form may be a part): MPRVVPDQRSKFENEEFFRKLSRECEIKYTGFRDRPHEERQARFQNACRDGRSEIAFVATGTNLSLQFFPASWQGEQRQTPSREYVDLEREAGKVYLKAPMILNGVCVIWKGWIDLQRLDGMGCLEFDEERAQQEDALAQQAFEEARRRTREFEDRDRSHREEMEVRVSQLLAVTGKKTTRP
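System: Cerulean-labeled Runt domain protein | Quantity: 100 nM of each labeled protein | Schedule: 1 h compound exposure, room temperature | Detection: Fluorescence energy transfer, 422 nm excitation, 530/480 nm emission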
Runt-SMMHC FRET: inhibitors of human RUNX1 Runt domain binding to CBFb-SMMHC; 220,000 tested, 0.74% active; AID 1434; Q01196+Q13951; Cerulean-Runt/Venus-CBFb-SMMHC FRET ratio 530/480, 1 h; inhibition, % at 20 µM;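 active means mean inhibition across duplicate retests at 20 µM reaching about 50%, limit read from the data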;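 further: inhibitors lower the FRET ratio by blocking Runt binding to CBFb-SMMHC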
TNF necrop inh: blocks TNF-alpha induced death of Jurkat FADD-/- cells | Jurkat FADD-/- TNF necroptosis rescue, ATP luminescence, 24 h; 0 = TNF only, 100 = no-TNF cells | activation (protection from cell death), % at 10 µM | 220,000 tested, 0.068% active | AID 463075;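 active means activation, meaning protection from cell death, of at least 50% relative to plate controls; inactive means activation below 50%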;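 further: necroptosis triggered by 40 ng/mL TNF-alpha added together with compound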
RanGTP-Imp inh: inhibitors of RanGTP-importin-beta interaction, primary screen, biochemical, FRET, CFP-Ran, YFP-importin-beta, homogeneous; cell-free CFP-Ran/YFP-importin-beta FRET ratio; 300,000 tested, 1.1% active; inhibition, % (test concentration not listed);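 active means more than half of the replicate wells show a fall in the fluorescence ratio signal beyond about 16%, limit read from the data, passing the limit was not always enough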
Hck-Nef inh: blocks Nef-activated human Hck kinase; 220,000 tested, 0.68% active; inhibition, % at 20 µM; P08631; Recombinant Hck-YEEI plus Nef, Z-Lyte FRET kinase assay;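 active means Hck-Nef kinase inhibition above about 50%, limit read from the data; inactive means inhibition below that limit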
L929 necroptosis: L929 zVAD cell death inhibition; viability rescue, % at 10 µM; L929 zVAD necroptosis rescue, ATP luminescence, 24 h; with zVAD 60 µM; AID 1377; 220,000 tested, 0.38% active;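 active means activation, scaled between plate controls, above about 75%, limit read from the data; inactive means activation under that limit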
Hck Nef conf: confirmation of Hck-Nef kinase inhibitors. calls only at 10 µM. 1,300 tested, 28% active. Recombinant Hck-YEEI:Nef, Z-Lyte FRET kinase assay. shares compounds with Hck-Nef inh;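 active means average inhibition of at least 50%, with Z-scores no higher than 3 in both the phospho-tyrosine peptide and fluorescence counterscreens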
Hits are given with their value. The list is not random: actives were taken first. Their share in the collection is about 2.1%.

COc1ccc(NC(=O)Cn2cnc3c(cnn3C(C)(C)C)c2=O)cc1OC was read as Runt-CBFb FRET inactive, Runt-SMMHC FRET inactive, TNF necrop inh inactive, RanGTP-Imp inh inactive, Hck-Nef inh inactive and L929 necroptosis inactive.
Cn1cccc1/C=C1\SC(=Nc2cccc(O)c2)NC1=O was read as Runt-CBFb FRET inactive, Runt-SMMHC FRET inactive, TNF necrop inh inactive, RanGTP-Imp inh inactive, Hck-Nef inh 85, L929 necroptosis inactive and Hck Nef conf active.
For N=c1c2c(-c3ccccc3)c(-c3ccccc3)oc2ncn1CCN1CCOCC1 the results were Runt-CBFb FRET inactive, Runt-SMMHC FRET inactive, TNF necrop inh inactive, RanGTP-Imp inh inactive, Hck-Nef inh 77.6, L929 necroptosis inactive and Hck Nef conf active.
O=C(N/N=C/c1ccc([N+](=O)[O-])cc1)c1cc(-c2ccc3c(c2)OCO3)n[nH]1 was read as Runt-CBFb FRET inactive, Runt-SMMHC FRET inactive, TNF necrop inh inactive, RanGTP-Imp inh inactive, Hck-Nef inh 63.6, L929 necroptosis inactive and Hck Nef conf inactive.
COc1ccc(/C=N/Nc2ncccc2[N+](=O)[O-])c(OC)c1 was read as Runt-CBFb FRET inactive, Runt-SMMHC FRET inactive, TNF necrop inh inactive, RanGTP-Imp inh inactive, Hck-Nef inh inactive and L929 necroptosis inactive.
Screening Cc1ccc(C2C=C(c3ccccc3)Nc3ncnn32)cc1 (stereo unspecified) returned RanGTP-Imp inh inactive.
Screening O=C(CSCc1ccc(Cl)cc1)Nc1ccc(-c2nnc(-c3ccccc3)o2)cc1 returned Runt-CBFb FRET inactive, Runt-SMMHC FRET inactive, TNF necrop inh inactive, RanGTP-Imp inh inactive, Hck-Nef inh 91, L929 necroptosis inactive and Hck Nef conf inactive.
`Cc1ccc(/C=C2\SC(=S)N(/N=C/c3cc([N+](=O)[O-])ccc3O)C2=O)o1` gave Runt-CBFb FRET inactive, Runt-SMMHC FRET inactive, TNF necrop inh inactive, RanGTP-Imp inh inactive, Hck-Nef inh 141.6, L929 necroptosis inactive and Hck Nef conf active.
Screening CC1=N/C(=C\c2ccc(OC(C)C)cc2)C(=O)N1c1ccc(C(=O)O)cc1 returned Runt-CBFb FRET inactive, Runt-SMMHC FRET inactive, TNF necrop inh inactive, RanGTP-Imp inh inactive, Hck-Nef inh inactive and L929 necroptosis inactive.
O=C(c1cnn(C(=O)c2cccc(S(=O)(=O)N3CCOCC3)c2)c1)c1ccccc1O was read as Runt-CBFb FRET inactive, Runt-SMMHC FRET inactive, TNF necrop inh inactive, RanGTP-Imp inh inactive, Hck-Nef inh 129, L929 necroptosis inactive and Hck Nef conf active.
For CC(=O)c1c(C)[nH]c(C(=O)Nc2ccc(Cl)c(S(=O)(=O)N(C)C)c2)c1C the results were Runt-CBFb FRET inactive, Runt-SMMHC FRET inactive, TNF necrop inh inactive, RanGTP-Imp inh inconclusive, Hck-Nef inh inactive and L929 necroptosis inactive.
For CC(C)n1cnc2cc(NCc3ccco3)ccc21 the results were Runt-CBFb FRET inactive, Runt-SMMHC FRET inactive, TNF necrop inh inactive, RanGTP-Imp inh inactive, Hck-Nef inh 79, L929 necroptosis inactive and Hck Nef conf inactive.
O=CNn1cnc2c(oc3nc(-c4ccccc4)cc(-c4ccco4)c32)c1=O was read as Runt-CBFb FRET inactive, Runt-SMMHC FRET inactive, TNF necrop inh inactive, RanGTP-Imp inh inactive, Hck-Nef inh 55, L929 necroptosis inactive and Hck Nef conf inactive.
Screening C=CCOC(=O)C1=C(C)NC(SCC(=O)NC(=O)OCC)=C(C#N)C1c1cccnc1 (stereo unspecified) returned Runt-CBFb FRET inactive, Runt-SMMHC FRET inactive, TNF necrop inh inactive, RanGTP-Imp inh inactive, Hck-Nef inh 50.2, L929 necroptosis inactive and Hck Nef conf inactive.
Screening CCC(C)c1ccccc1N1CC(C(=O)NCCc2ccc(OC)c(OC)c2)CC1=O (stereo unspecified) returned RanGTP-Imp inh inactive.
